These results are taken from ChEMBL document CHEMBL4402595, “Discovery of Orally Bioavailable Chromone Derivatives as Potent and Selective BRD4 Inhibitors: Scaffold Hopping, Optimization, and Pharmacological Evaluation” (J Med Chem, 2020).

Molecules are shown by their SMILES. The source made the active and inactive calls. No cut-off for these calls is given here.

What is called half-life is the time in which the quantity being followed falls by half. The term Cmax denotes the peak of the concentration-time curve. What is called inhibition in vivo is the percentage by which the read-out fell short of the control.

Data set [1] is described as follows: Half life in Sprague-Dawley rat at 20 mg/kg, po measured after 2 to 26 hrs. It is filed as ADME, organism-based. The settings on record: in vivo.
In data set [2] the test system is Mus musculus. The data set can be described thus: Antiinflammatory activity in C57BL6/J mouse model of TLR3-induced acute airway inflammation assessed as inhibition of elevated KC gene expression in lung at 10 mg/kg, ip pre-treated 1 day before poly(I:C) stimulation followed by compound re-dosing at 10 mg/kg, ip before another poly(I:C) stimulation and measured after 1 day post last poly(I:C) stimulation. In kind it is functional, organism-based. Summed up: (§1)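 Male C57BL/6J mice, 12 weeks old, 5 per group, dosed 10 mg/kg one day before challenge and again immediately before intranasal poly(I:C) (300 μg in 50 μL PBS). Controls were vehicle alone and poly(I:C) alone. Lungs were taken 1 day later. Gene expression in lung tissue was measured by qRT-PCR, normalized to PPIA.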

Data set [3] deals with Mus musculus. The data set can be described thus: In-vivo inhibition of BRD4 in C57BL6/J mouse model of TLR3-induced acute airway inflammation assessed as reduction in H3K122Ac levels in lung at 10 mg/kg, ip pre-treated 1 day before poly(I:C) stimulation followed by compound re-dosing at 10 mg/kg, ip before another poly(I:C) stimulation and measured after 1 day post last poly(I:C) stimulation by immunofluorescence staining. In kind it is functional, organism-based. An outline of the steps: (§2)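 Male C57BL/6J mice, 5 per group, dosed 10 mg/kg before and again at intranasal poly(I:C) challenge (300 μg). Lungs were taken 1 day later, paraffin sections made, and antigen retrieved at pH 9.0. Sections were stained with anti-acetyl-H3K122 and an Alexa 568 secondary with DAPI, imaged by confocal at 63×, and total fluorescence reported as fold change.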

In data set [4] the test system is Mus musculus. Description: Antiinflammatory activity in C57BL6/J mouse model of TLR3-induced acute airway inflammation assessed as inhibition of elevated CIG5 gene expression in lung at 10 mg/kg, po pre-treated 1 day before poly(I:C) stimulation followed by compound re-dosing at 10 mg/kg, po before another poly(I:C) stimulation and measured after 1 day post last poly(I:C) stimulation. In kind it is functional, organism-based. Summed up: as §1

Data set [5] concerns Mus musculus. Description: In-vivo inhibition of BRD4 in C57BL6/J mouse model of TLR3-induced acute airway inflammation assessed as reduction in H3K122Ac levels in lung at 10 mg/kg, po pre-treated 1 day before poly(I:C) stimulation followed by compound re-dosing at 10 mg/kg, po before another poly(I:C) stimulation and measured after 1 day post last poly(I:C) stimulation by immunofluorescence staining. In kind it is functional, organism-based. An outline of the steps: as §2

In data set [6] the test system is Mus musculus. Description: Antiinflammatory activity in C57BL6/J mouse model of TLR3-induced acute airway inflammation assessed as inhibition of elevated MCP1 levels in BALF at 10 mg/kg, po pre-treated 1 day before poly(I:C) stimulation followed by compound re-dosing at 10 mg/kg, po before another poly(I:C) stimulation and measured after 1 day post last poly(I:C) stimulation by cytokine Bio-Plex assay. In kind it is functional, organism-based. An outline of the steps: (§3)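 Male C57BL/6J mice, 12 weeks old, 5 per group, dosed 10 mg/kg the day before and again immediately before intranasal poly(I:C) (300 μg in 50 μL PBS). BALF was collected 1 day later by two 1 mL PBS lavages and centrifuged at 800 × g for 5 min at 4 °C. Supernatant cytokines were measured by multiplex bead immunoassay against recombinant standards in triplicate.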

Data set [7] deals with Mus musculus. The data set can be described thus: Antiinflammatory activity in C57BL6/J mouse model of TLR3-induced acute airway inflammation assessed as inhibition of elevated neutrophils in BALF at 10 mg/kg, ip pre-treated 1 day before poly(I:C) stimulation followed by compound re-dosing at 10 mg/kg, ip before another poly(I:C) stimulation and measured after 1 day post last poly(I:C) stimulation. In kind it is functional, organism-based. Summed up:
(§4)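 Male C57BL/6J mice, 12 weeks old, 5 per group, dosed 10 mg/kg one day before and again immediately before intranasal poly(I:C) (300 μg/50 μL PBS). BALF was collected 1 day later. Total viable cells were counted by trypan blue with a hemocytometer. Neutrophils were counted as a differential of 300 cells on Wright-Giemsa stained cytospins.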

In data set [8] the test system is Mus musculus. The data set can be described thus: Antiinflammatory activity in C57BL6/J mouse model of TLR3-induced acute airway inflammation assessed as inhibition of elevated neutrophils in BALF at 10 mg/kg, po pre-treated 1 day before poly(I:C) stimulation followed by compound re-dosing at 10 mg/kg, po before another poly(I:C) stimulation and measured after 1 day post last poly(I:C) stimulation. It is filed as functional, organism-based. Summed up: as §4

Data set [9] can be described thus: Cmax in Sprague-Dawley rat at 20 mg/kg, po measured after 2 to 26 hrs. It is filed as ADME, organism-based. Details: dose 20 mg/kg, route oral. The settings on record: in vivo.
The test system of data set [10] is Mus musculus. Description: Antiinflammatory activity in C57BL6/J mouse model of TLR3-induced acute airway inflammation assessed as inhibition of elevated total cells in BALF at 10 mg/kg, po pre-treated 1 day before poly(I:C) stimulation followed by compound re-dosing at 10 mg/kg, po before another poly(I:C) stimulation and measured after 1 day post last poly(I:C) stimulation. It is filed as functional, organism-based. Summed up:
as §4

In data set [11] the test system is Mus musculus. The data set can be described thus: Antiinflammatory activity in C57BL6/J mouse model of TLR3-induced acute airway inflammation assessed as inhibition of neutrophilic inflammation around small and medium-sized airways at 10 mg/kg, ip pre-treated 1 day before poly(I:C) stimulation followed by compound re-dosing at 10 mg/kg, ip before another poly(I:C) stimulation and measured after 1 day post last poly(I:C) stimulation by …. It is filed as functional.

Data set [12] can be described thus: Half life in Sprague-Dawley rat at 10 mg/kg, iv measured after 2 to 26 hrs. In kind it is ADME, organism-based. The following applies: in vivo.
Data set [13] deals with Mus musculus. The data set can be described thus: Antiinflammatory activity in C57BL6/J mouse model of TLR3-induced acute airway inflammation assessed as inhibition of elevated IL6 gene expression in lung at 10 mg/kg, ip pre-treated 1 day before poly(I:C) stimulation followed by compound re-dosing at 10 mg/kg, ip before another poly(I:C) stimulation and measured after 1 day post last poly(I:C) stimulation. In kind it is functional, organism-based. An outline of the steps:
as §1

Data set [14] is described as follows: Oral bioavailability in Sprague-Dawley rat at 20 mg/kg measured after 2 to 26 hrs. It is filed as ADME, organism-based. The settings on record: in vivo. Summed up: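 Male Sprague-Dawley rats received a single dose either intravenously (10 mg/kg) or orally. Plasma concentration–time curves were followed after each route. Total clearance (CL) came from the i.v. arm, and oral bioavailability (F) was derived by comparing the p.o. and i.v. profiles.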

Data set [15] concerns Mus musculus. The data set can be described thus: Antiinflammatory activity in C57BL6/J mouse model of TLR3-induced acute airway inflammation assessed as inhibition of neutrophilic inflammation around small and medium-sized airways at 10 mg/kg, po pre-treated 1 day before poly(I:C) stimulation followed by compound re-dosing at 10 mg/kg, po before another poly(I:C) stimulation and measured after 1 day post last poly(I:C) stimulation by …. It is filed as functional.

Data set [16] concerns Mus musculus. The data set can be described thus: Antiinflammatory activity in C57BL6/J mouse model of TLR3-induced acute airway inflammation assessed as inhibition of elevated ISG54 gene expression in lung at 10 mg/kg, ip pre-treated 1 day before poly(I:C) stimulation followed by compound re-dosing at 10 mg/kg, ip before another poly(I:C) stimulation and measured after 1 day post last poly(I:C) stimulation. In kind it is functional, organism-based. Summed up: as §1

In data set [17] the test system is Mus musculus. Description: Antiinflammatory activity in C57BL6/J mouse model of TLR3-induced acute airway inflammation assessed as inhibition of elevated CIG5 gene expression in lung at 10 mg/kg, ip pre-treated 1 day before poly(I:C) stimulation followed by compound re-dosing at 10 mg/kg, ip before another poly(I:C) stimulation and measured after 1 day post last poly(I:C) stimulation. In kind it is functional, organism-based. Summed up: as §1

Data set [18] deals with Mus musculus. The data set can be described thus: Antiinflammatory activity in C57BL6/J mouse model of TLR3-induced acute airway inflammation assessed as inhibition of elevated RANTES levels in BALF at 10 mg/kg, po pre-treated 1 day before poly(I:C) stimulation followed by compound re-dosing at 10 mg/kg, po before another poly(I:C) stimulation and measured after 1 day post last poly(I:C) stimulation by cytokine Bio-Plex assay. In kind it is functional, organism-based. Summed up:
as §3

`COc1cc(OC)c2c(=O)cc(-c3cc(C)c(OC[C@H](O)CN4CCN(C)CC4)c(C)c3)oc2c1`: the half-life was 2.8 h in [1] and 4.1 h in [12]. In addition, the inhibition entry in the data set on Mus musculus [2], with Mus musculus [3], with Mus musculus [4], in the data set on Mus musculus [5], in the data set on Mus musculus [6] and with Mus musculus [7] was “Active” in each case. In addition, the inhibition entry in the data set with Mus musculus [8], in the data set on Mus musculus [10], with Mus musculus [13], in the data set with Mus musculus [16], with Mus musculus [17] and in the data set on Mus musculus [18] was “Active” throughout. The same compound showed a Cmax in [9] of 606 ng/mL. Further, the inhibition in vivo at 10 mg/kg in the data set on Mus musculus [11] and in the data set with Mus musculus [15] was 100% each time. Further, the F in data set [14] is given as 35.3%.
Regarding `COc1cc(OC)c2c(=O)cc(-c3cc(C)c(OC[C@H](O)CN4CCCCC4)c(C)c3)oc2c1`, the half-life in data set [1] was 2.4 h; in data set [12], 3.5 h. Also, the inhibition result with Mus musculus [2], in the data set on Mus musculus [3], in the data set with Mus musculus [4], in the data set on Mus musculus [5], with Mus musculus [6] and with Mus musculus [7] was “Active” throughout. Besides, the inhibition entry in the data set with Mus musculus [8], in the data set on Mus musculus [10], in the data set on Mus musculus [13], with Mus musculus [16], in the data set on Mus musculus [17] and with Mus musculus [18] was “Active” each time. The compound further gave a Cmax in data set [9] of 575 ng/mL. For the same compound, the inhibition in vivo at 10 mg/kg with Mus musculus [11] and with Mus musculus [15] was 100% throughout. The same compound gave a F in [14] of 38.2%.
